Blank lines part the entries; values can stand above or below the compound they belong to. Calls of active or inactive are those of the source. The calls are words filed in the database; no cut-off is given here.
Assays:
Heparin [1] = assay: Binding affinity to heparin (unknown origin) assessed as apparent dissociation constant by SPR assay; design: species or system Homo sapiens; settings: read-out: Kd(app)
How it was run: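 Heparin-functionalized chip: biotin sensor chip loaded with streptavidin (50 μg/mL), then biotin-heparin (50 μg/mL). Ligands injected at 40 μL/min, 25 °C, in 25 mM Tris pH 7.5; surface regenerated with 10 mM HCl. Three independent runs at three ligand concentrations globally fitted to a 1:1 two-state (conformational change) model to give on/off rates and KDapp.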

Heparin [2] = assay: Reversal of heparin mediated anticoagulant activity in heparinized CD-1 mouse at 2.2 to 4.4 mg/kg, iv after 10 mins by tail transection assay; type: organism-based; settings: dose 2.2-4.4 mg/kg
How it was run: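 Eight-week-old male CD-1 mice anaesthetised with xylazine/ketamine, then given iv heparin (100 IU/kg) followed by ligand at 2.2 or 4.4 mg/kg; saline, heparin-only and ligand-only (4.4 mg/kg, n = 3) controls. Tails cut 5 mm from tip 5 min after injection and bled 10 min into 1 mL saline at 37 °C; blood volume from absorbance at 414 nm against a standard curve. ANOVA.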

Heparin [3] = assay: Binding affinity to heparin (unknown origin) assessed as apparent dissociation constant by fluorescence emission titration method; design: species or system Homo sapiens; settings: read-out: Kd(app)
How it was run: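 Binder at 10 μM in 1 mM Bis-Tris pH 7.5, excited at 280 nm; heparin stock (18 IU/mL) added in small portions with emission spectrum recorded after each addition. Full spectra globally fitted by nonlinear regression to a binding model of 1:1, 1:2 and 2:1 ligand–heparin disaccharide complexes to estimate equilibrium constants and apparent KD.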

Heparin [4] = assay: Inhibition of heparin (unknown origin) assessed as reversal of heparin reduced FXa protease activity by measuring Z-D-LGR-N(Me)ANBA peptide substrate at 1 uM hydrolysis after 30 mins; settings: Homo sapiens
How it was run: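 Human antithrombin III (0.02 IU/mL) and factor Xa (0.085 μg/mL) combined with heparin (0.1 IU/mL) and ligand (1 μM), then chromogenic substrate added (485 μM) with 4-nitroaniline as internal standard, shaken at 25 °C. Aliquots acid-quenched and analysed by HPLC at 405 nm; percent hydrolysis taken from normalized cleaved-peptide area, with no-heparin as maximal activity and heparin-only as maximal inhibition.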

A549 = assay: Cytotoxicity against human A549 cells assessed as reduction in cell viability at 25 to 50 uM incubated for 1 hr by MTT assay; type: functional, cell-based; settings: dose 25-50 µM
How it was run: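 A549 cells grown in DMEM with 10% FCS, 2 mM glutamine and antibiotics at 37 °C, 5% CO2; seeded at 7000 cells/well, exposed to compound in medium 24 h later for 1 h, then MTT (0.5 mg/mL) for 2 h, formazan dissolved in DMSO, absorbance read at 570 nm. Viability as percent of untreated cells; three independent experiments.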

Heparin [5] = assay: Reversal of heparin mediated anticoagulant activity in mouse blood after 15 mins; settings: dose 90-250 µM
How it was run: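 Freshly drawn, untreated mouse blood split into 300 μL aliquots, given heparin (130 μM, per disaccharide repeat unit) plus ligand at various concentrations; after 15 min, clotting judged by inverting the tubes and photographing.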

Heparin [6] = assay: Binding affinity to heparin (unknown origin) assessed as apparent dissociation constant by ITC assay; design: species or system Homo sapiens; settings: read-out: Kd(app)

SMILES: COc1ccccc1CNCCCNCCCCNCCCNCc1ccccc1OC
Kd (Heparin [1]): 33700 nM

SMILES: N=C(N)NCCC[C@H](N)C(=O)NCCCN1CCN(CCCNC(=O)[C@@H](N)CCCNC(=N)N)CC1 [CIRAPARANTAG]
Kd (Heparin [1]): 1530 nM | inhibition (Heparin [4]): Active

SMILES: Oc1ccccc1CNCCCNCCCCNCCCNCc1ccccc1O
Kd (Heparin [1]): 21500 nM | Kd (Heparin [6]): 22.5 µM

SMILES: Oc1ccccc1CNCCCNCCCCNCCCNCc1cccc2ccccc12
Kd (Heparin [1]): 1890 nM | Kd (Heparin [6]): 1.3 µM

SMILES: Oc1ccccc1CNCCCNCCCCNCCCNCc1ccc2ccccc2c1O
Kd (Heparin [1]): 1860 nM | inhibition (Heparin [4]): Active

SMILES: Oc1ccccc1CNCCCNCCCCNCCCNCc1c(O)ccc2ccccc12
Kd (Heparin [1]): 2620 nM

Further lines, with some results ahead:

Kd (Heparin [1]): 567 nM | Kd (Heparin [3]): 500 nM | inhibition (Heparin [4]): Active | Activity (Heparin [5]): Dose-Dependent Effect
SMILES: Oc1ccccc1CNCCCNCCCCNCCCNCc1ccc2c(c1)Cc1ccccc1-2
Activity (Heparin [2]): Active | Activity (A549): inactive

inhibition (Heparin [4]): Active
SMILES: Oc1c(CNCCCNCCCCNCCCNCc2ccc3ccccc3c2O)ccc2ccccc12

Kd (Heparin [1]): 797 nM | inhibition (Heparin [4]): Active | Activity (Heparin [5]): Dose-Dependent Effect
SMILES: Oc1ccc2ccccc2c1CNCCCNCCCCNCCCNCc1c(O)ccc2ccccc12
Activity (Heparin [2]): Active | Activity (A549): inactive

— ChEMBL document CHEMBL5042551, “Dynamic Combinatorial Optimization of In Vitro and In Vivo Heparin Antidotes” (J Med Chem, 2022)
